# Measured values of several laboratories.
# Compare with care: the assays were run in different laboratories.
# Cell line: MCF7
# Read-out: cell growth or viability
Structure (SMILES),assay,conditions,endpoint,value
COc1cc(C=NNC(=O)c2nc3ccccc3s2)ccc1OS(C)(=O)=O,MTT,"100 µM, 48 h",cell death,49.1%
O=C(NCc1cn(Cc2ccc(Cl)cc2)nn1)Nc1ccccc1Br,CCK-8,"50 µM, 48 h",viability,84.4%
CCS(=O)(=O)Oc1ccc(C=NNC(=O)c2nc3ccccc3s2)cc1OC,MTT,"100 µM, 48 h",cell death,40.5%
O=C(Nc1cccc(-c2cn(Cc3ccc(Cl)cc3)nn2)c1)Nc1ccccc1Br,CCK-8,"50 µM, 48 h",viability,89.5%
COc1cc(C=NNC(=O)c2nc3ccccc3s2)ccc1O,MTT,"100 µM, 48 h",cell death,16.6%
COc1ccc(NC(=O)Nc2cccc(-c3cn(Cc4ccc(Cl)cc4)nn3)c2)cc1,CCK-8,"50 µM, 48 h",viability,100%
COCCC(=O)Nc1ccccc1/N=c1\cc(-c2ccc3nc(N)oc3c2)oc2ccccc12,CCK-8,1 µM,inhibition,7.99%
COc1ccc(NC(=O)Nc2cccc(-c3cn(Cc4ccc(C)cc4)nn3)c2)cc1,CCK-8,"50 µM, 72 h",viability,104%
CN(C)CCNC(=O)c1ccc(-c2nc3ccc4[nH]ncc4c3c3c2CCCC3)c(F)c1,,72 h,GI50,3.32 µM
COc1cccc2c1C(=O)c1c(O)c3c(c(O)c1C2=O)C[C@@](O)(C(=O)CO)C[C@@H]3O[C@H]1C[C@H](N)[C@H](O)[C@H](C)O1,MTT,24 h,IC50,5.93 µM
COc1ccc(NC(=O)NCc2cn(Cc3ccc(Cl)cc3)nn2)cc1,CCK-8,"50 µM, 48 h",viability,90.6%
COc1ccc2/c(=N/c3ccccc3NC(=O)N3CCOCC3)cc(-c3ccc4c(c3)OCCO4)oc2c1,CCK-8,1 µM,inhibition,7.65%
CN(C)CCNC(=O)c1ccc(-c2nc3ccc4[nH]ncc4c3c3c2CCCC3)cc1,,72 h,GI50,3.34 µM
O=C(Nc1cccc(-c2cn(Cc3ccc(Br)cc3)nn2)c1)Nc1ccccc1Br,CCK-8,"50 µM, 72 h",viability,76.8%
NCCC(=O)Nc1ccccc1/N=c1\cc(-c2ccc3nc(N)oc3c2)oc2ccc(O)cc12,CCK-8,1 µM,inhibition,12.1%
CC(C)C[C@@H](NC(=O)[C@H](C)NC(=O)CNC(=O)[C@@H](NC=O)C(C)C)C(=O)N[C@@H](C)C(=O)N[C@@H](C(=O)N[C@H](C(=O)N[C@@H](C(=O)N[C@@H](Cc1c[nH]c2ccccc12)C(=O)N[C@H](CC(C)C)C(=O)N[C@@H](Cc1c[nH]c2ccccc12)C(=O)N[C@H](CC(C)C)C(=O)N[C@@H](Cc1c[nH]c2ccccc12)C(=O)N[C@@H](C(=O)N[C@@H](Cc1c[nH]c2ccccc12)C(=O)NCCO)C(C)C)[C@H](C)O)C(C)C)C(C)C,SRB,48 h,GI50,0.397 µM
Cc1n[nH]c2ccc3nc(-c4ccc(C(=O)NCCN(C)C)cc4)c4c(c3c12)CCCC4,,72 h,GI50,2.4 µM
O=C(NCc1cn(Cc2ccc(Br)cc2)nn1)Nc1ccc(Cl)cc1,CCK-8,"50 µM, 48 h",viability,89.8%
CCNc1nc2ccc(-c3c/c(=N\c4ccccc4NC(=O)CCN)c4ccccc4o3)cc2o1,CCK-8,1 µM,inhibition,3.78%
COc1ccc(NC(=O)Nc2cccc(-c3cn(Cc4ccccc4C)nn3)c2)cc1,CCK-8,"50 µM, 48 h",viability,94.8%
Cc1n[nH]c2ccc3nc(-c4ccc(C(=O)NCCN(C)C)cc4F)c4c(c3c12)CCCC4,,72 h,GI50,0.99 µM
O=C(NCc1cn(Cc2ccc(Br)cc2)nn1)Nc1ccccc1Br,CCK-8,"50 µM, 48 h",viability,84.7%
NCCC(=O)Nc1ccccc1/N=c1\cc(-c2ccc3nc(N)oc3c2)oc2cc(O)ccc12,CCK-8,1 µM,inhibition,9.96%
COc1ccc(NC(=O)NCc2cn(Cc3ccc(Br)cc3)nn2)cc1,CCK-8,"50 µM, 72 h",viability,89.2%
Cc1nc(NC(=O)N2CCC[C@H]2C(N)=O)sc1-c1ccnc(C(C)(C)C(F)(F)F)c1,ATP luminescence,5 days,EC50,0.917 µM
CCOc1ccc(-c2cc(C(=O)O)c(-c3ccc(Cl)cc3)o2)cc1,MTT,48 h,EC50,170 µM
O=C(Nc1ccc(-c2cn(Cc3ccc(Br)cc3)nn2)cc1)Nc1ccccc1Br,CCK-8,"50 µM, 48 h",viability,92.9%
Cc1n[nH]c2ccc3nc(-c4ccc(C(=O)NCCN(C)C)cc4)c4c(c3c12)CCCCC4,,72 h,GI50,5.25 µM
NCCCCC(=O)Nc1ccccc1/N=c1\cc(-c2ccc3c(c2)OCO3)oc2ccccc12,CCK-8,1 µM,inhibition,-4.92%
O=C(Nc1ccc(-c2cn(Cc3ccc(Cl)cc3)nn2)cc1)Nc1ccccc1Br,CCK-8,"50 µM, 72 h",viability,104%
CC(C)(C)[C@H](N)C(=O)Nc1ccccc1/N=c1\cc(-c2ccc3c(c2)OCCO3)oc2cc(F)ccc12,CCK-8,1 µM,inhibition,9.85%
COc1ccc(NC(=O)Nc2ccc(-c3cn(Cc4ccc(Cl)cc4)nn3)cc2)cc1,CCK-8,"50 µM, 48 h",viability,95.1%
Nc1nc2ccc(-c3c/c(=N\c4ccccc4NC(=O)CCN4CCOCC4)c4ccccc4o3)cc2o1,CCK-8,1 µM,inhibition,7.35%
COc1ccc(NC(=O)Nc2cccc(-c3cn(Cc4cccc(Cl)c4)nn3)c2)cc1,CCK-8,"50 µM, 72 h",viability,101%
O=C(NCc1cn(Cc2cccc(Cl)c2)nn1)Nc1ccc(Cl)cc1,CCK-8,"50 µM, 48 h",viability,82%
O=c1[nH]cc(F)c(=O)[nH]1,MTT,"100 µM, 48 h",cell death,71.2%
COc1ccc(NC(=O)Nc2ccc(-c3cn(Cc4ccc(C)cc4)nn3)cc2)cc1,CCK-8,"50 µM, 72 h",viability,87.4%
